The results in this text go back to ChEMBL document CHEMBL1137351, “Discovery of conformationally constrained tetracyclic compounds as potent hepatitis C virus NS5B RNA polymerase inhibitors” (J Med Chem, 2006).

Series [1] has as its system Huh-5-2. The series can be described thus: Inhibition of replication of HCV 1b BK RNA in Huh5-2 cells in presence of 10% fetal calf serum. Format: functional, cell-based, Hepacivirus hominis. Conditions: Homo sapiens, genotype 1b BK; call rule not given here. The procedure, abridged: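 Huh-5-2 cells carrying the HCV replicon, assayed in medium with 10% FCS. EC50 is the mean of three independent experiments, with standard deviations within 30% of the mean.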

Series [2] is described as follows: (§1) Permeability across Caco-2 cells. Format: ADME, cell-based. Conditions: human, read-out: permeability.
Series [3] deals with Caco-2. The series can be described thus: Cytotoxicity against Caco-2 cells. The format is functional. Conditions: Homo sapiens.
Series [4] deals with RNA-directed RNA polymerase (Hepacivirus hominis, UniProt O39930). The series can be described thus: Inhibition of HCV NS5B RNA polymerase.
Series [5] deals with Huh-5-2. The series can be described thus: Inhibition of replication of HCV 1b BK RNA in Huh5-2 cells in presence of 10% fetal calf serum and 4% human serum albumin. Format: functional, cell-based, Hepacivirus hominis. Conditions: genotype 1b BK. A digest of the protocol:
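Huh-5-2 replicon cells in medium with 10% FCS plus 4% human serum albumin. EC50 is the average of two experiments.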

Series [6] has as its system Caco-2. The description is as §1. The format is ADME, cell-based. Conditions: human.

Chain of RNA-directed RNA polymerase (O39930 whole entry): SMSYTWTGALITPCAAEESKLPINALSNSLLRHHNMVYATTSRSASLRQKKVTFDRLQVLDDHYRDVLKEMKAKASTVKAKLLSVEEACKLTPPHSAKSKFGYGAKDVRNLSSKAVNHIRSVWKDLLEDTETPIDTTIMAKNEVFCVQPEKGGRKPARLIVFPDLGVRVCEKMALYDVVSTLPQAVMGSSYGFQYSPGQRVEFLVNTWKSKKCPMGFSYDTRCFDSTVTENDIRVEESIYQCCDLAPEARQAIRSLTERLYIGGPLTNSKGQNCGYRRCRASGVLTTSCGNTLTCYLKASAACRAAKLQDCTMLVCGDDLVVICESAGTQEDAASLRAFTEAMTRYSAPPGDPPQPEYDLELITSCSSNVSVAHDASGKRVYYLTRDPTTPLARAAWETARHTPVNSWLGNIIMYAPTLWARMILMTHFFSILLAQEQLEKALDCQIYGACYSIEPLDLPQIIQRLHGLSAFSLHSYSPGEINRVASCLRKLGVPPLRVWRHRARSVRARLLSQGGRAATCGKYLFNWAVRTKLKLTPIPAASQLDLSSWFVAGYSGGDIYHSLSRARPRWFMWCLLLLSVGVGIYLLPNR

With `Cl.O=C(O)c1ccc2c(C3CCCCC3)c3n(c2c1)CCNc1ccccc1-3`, the values for the EC50 with Huh-5-2 [1] and with Huh-5-2 [5] were 570 nM and greater than 10000 nM, respectively. Further, the Papp in series [2] is 55.9 ×10⁻⁶ cm/s. Besides, the cytotoxic concentration (CC50) in the series with Caco-2 [3] is greater than 20000 nM. The compound further came in with an IC50 in series [4] of 21 nM.
As for `Cl.Cl.O=C(O)c1ccc2c(C3CCCCC3)c3n(c2c1)CCN(CCN1CCCCC1)c1ccccc1-3`, the values for the EC50 with Huh-5-2 [1] and in the series with Huh-5-2 [5] were 35 nM and 84 nM, respectively. Moreover, the Papp in series [2] is 18.6 ×10⁻⁶ cm/s. This compound showed a half-maximal cytotoxic concentration (CC50) in the series with Caco-2 [3] greater than 20000 nM. In addition, half-maximal inhibition in series [4] (IC50) was put at 9 nM.
The corresponding values for `CN(C)CCN1CCn2c(c(C3CCCCC3)c3ccc(C(=O)O)cc32)-c2ccccc21.Cl.Cl` are 53 nM, 200 nM, 19.2 ×10⁻⁶ cm/s, greater than 20000 nM and 18 nM.
As to `CN1CCn2c(c(C3CCCCC3)c3ccc(C(=O)O)cc32)-c2ccccc21`, the EC50 with Huh-5-2 [1] was 590 nM; in the series with Huh-5-2 [5], 6500 nM. Moreover, the result in the series with Caco-2 [6] was Active. Further, the CC50 in the series with Caco-2 [3] is greater than 20000 nM. In series [4], this compound showed an IC50 of 19 nM.
With `O=C(O)c1ccc2c(C3CCCCC3)c3n(c2c1)CCSc1ccccc1-3`, in the series on Huh-5-2 [1], the EC50 was found to be 1400 nM. The compound further showed an IC50 in series [4] of 38 nM.
Consider `CC(C)N1CCn2c(c(C3CCCCC3)c3ccc(C(=O)O)cc32)-c2ccccc21`, for which the EC50 in the series with Huh-5-2 [1] turned out to be 1500 nM. In addition, in the series with Caco-2 [6], the result was Active. The compound further came in with a 50% cytotoxic concentration (CC50) in the series on Caco-2 [3] greater than 20000 nM. This compound also yielded an IC50 in series [4] of 36 nM.
Turning to `O=C(O)c1ccc2c(C3CCCCC3)c3n(c2c1)CCCc1ccccc1-3`, the EC50 in the series on Huh-5-2 [1] came to 3000 nM. The compound also displayed a half-inhibitory concentration (IC50) in series [4] of 77 nM.
Take `O=C(O)c1ccc2c(C3CCCCC3)c3n(c2c1)CCN(CCc1ccccc1)c1ccccc1-3`: in the series on Huh-5-2 [1], the concentration for a half-maximal effect (EC50) is 310 nM. The outcome with Caco-2 [6] was Active. In the series on Caco-2 [3], the CC50 was greater than 20000 nM. Besides, the half-maximal inhibitory concentration (IC50) in series [4] turned out to be 26 nM.
Take `Cn1c(-c2ccc(OCc3ccccc3)cc2)c(C2CCCCC2)c2ccc(C(=O)O)cc21`: in series [4], the IC50 turned out to be 120 nM.
Take `CC(=O)N1CCn2c(c(C3CCCCC3)c3ccc(C(=O)O)cc32)-c2ccccc21`: the concentration for a half-maximal effect (EC50) with Huh-5-2 [1] worked out at 1100 nM. Besides, the result with Caco-2 [6] was Active. The same compound returned a 50% cytotoxic concentration (CC50) in the series with Caco-2 [3] greater than 20000 nM. The compound further showed an IC50 in series [4] of 120 nM.
As to `O=C(O)c1ccc2c(C3CCCCC3)c3n(c2c1)Cc1ccccc1-3`, the concentration giving a half-maximal response (EC50) in the series on Huh-5-2 [1] was greater than 10000 nM. For the same compound, the IC50 in series [4] worked out at 210 nM.
As to `O=C(O)c1ccc2c(C3CCCCC3)c3n(c2c1)CCc1ccccc1-3`, in the series with Huh-5-2 [1], the EC50 came to 6000 nM. This compound returned an IC50 in series [4] of 140 nM.
As to `CN(C)C(=O)CN1CCn2c(c(C3CCCCC3)c3ccc(C(=O)O)cc32)-c2ccccc21`, the results for the EC50 in the series on Huh-5-2 [1] and in the series with Huh-5-2 [5] were 210 nM and 4300 nM, respectively. Besides, the Papp in series [2] came to 51.9 ×10⁻⁶ cm/s. Besides, the CC50 in the series with Caco-2 [3] was greater than 20000 nM. In series [4], this compound gave a concentration for half-maximal inhibition (IC50) of 24 nM.
`O=C(O)c1ccc2c(C3CCCCC3)c3n(c2c1)CCOc1cc(OCc2ccccc2)ccc1-3` registered a half-maximal inhibitory concentration (IC50) in series [4] of 17 nM.
Take `O=C(O)c1ccc2c(C3CCCCC3)c3n(c2c1)CCOc1ccccc1-3`: the EC50 in the series on Huh-5-2 [1] amounted to 860 nM. Besides, in series [4], the IC50 was determined as 26 nM.
The corresponding values for `O=C(O)c1ccc2c(C3CCCCC3)c3n(c2c1)COc1ccccc1-3` are 4200 nM and 140 nM.
On to `O=C(O)c1ccc2c(C3CCCCC3)c3n(c2c1)CCN(Cc1ccccc1)c1ccccc1-3`, for which, in the series with Huh-5-2 [1], the 50% effective concentration (EC50) came out at 550 nM. Moreover, the outcome with Caco-2 [6] was Active. Moreover, the half-maximal cytotoxic concentration (CC50) with Caco-2 [3] was greater than 20000 nM. Also, half-maximal inhibition in series [4] (IC50) was put at 41 nM.

In general, EC50 refers to the concentration that produces a half-maximal response. In general, CC50 refers to the concentration at which the toxic effect on the cells reaches its halfway point. Lower therefore signals harm at low concentration. For orientation: IC50 means the concentration needed to halve the response being measured. A low value points to higher potency.
